Measured values published in ChEMBL document CHEMBL4433210, “Synthesis and Evaluation of Bifunctional Aminothiazoles as Antiretrovirals Targeting the HIV-1 Nucleocapsid Protein” (ACS Med Chem Lett, 2019).
Calls of active or inactive are those of the source.

Assays:
[1] = system: Human immunodeficiency virus 1; assay: Antiviral activity against wild type HIV1 NL4-3 infected in human TZM-bl cells assessed as reduction in viral replication after 48 hrs by bright Glo-luciferase reporter gene assay based BiCycle assay; assay type: functional, organism-based; settings: Human immunodeficiency virus 1, NL4-3, TZM-bl
Outline: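 BiCycle format: MT-2 cells infected with wild-type NL4-3 in the presence of compound dilutions. Virus produced in this first round was then quantified by infecting TZM-bl cells. IC50 was derived from the dose-response data.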

[2] = Inhibition of synthesized Nucleocapsid protein (11 to 55 residues) assessed as reduction in NC-induced cTAR DNA destabilization pre-treated with cTAR and Nucleocapsid (11-55) for 15 mins followed by compound addition at 10 uM by spectroflurometry relative to control
Outline: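 NC chaperone inhibition assay: fluorescence monitoring of NC-induced destabilization of cTAR DNA labelled with Alexa488 at the 5′ end and Dabcyl quencher at the 3′ end. Compound is tested at 10 μM.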

[3] = Cytotoxicity against human PBMC cells assessed as reduction in cell viability after 7 days by MTS assay; assay type: cell-based; settings: read-out: TD50
Outline: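 Cytotoxicity in peripheral blood mononuclear cells by MTS assay, giving TD50. Only compounds that met the BiCycle IC50 ≤ 5 μM criterion and were positive in the NC inhibition assay were tested.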

[4] = Selectivity index, ratio of TD50 for cytotoxicity aginst human PBMC cells to IC50 for antiviral activity against wild type HIV1 NL4-3 infected in human TZM-bl cells assessed as reduction in viral replication after 48 hrs by bright Glo-luciferase reporter gene assay based BiCycle assay; assay type: toxicity, cell-based; settings: read-out: Selectivity Index
Outline: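 SI calculated as TD50 from the PBMC MTS assay divided by IC50 from the BiCycle antiviral assay (MT-2 infection followed by TZM-bl read-out).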

[5] = system: Human immunodeficiency virus 1; assay: (§1) Antiviral activity against HIV1 11808 harboring protease L10F/K20T/V32I/L33F/I54V/G73S/I84V/L89V/L90M mutant infected in human TZM-bl cells infected with supernatants from virus-infected human MT2 cells treated with compound for 72 hrs assessed as reduction in viral replication after 48 hrs by bright Glo-luciferase reporter gene assay; assay type: functional, organism-based; settings: Human immunodeficiency virus 1, 11808
Outline: (§2)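 BiCycle assay: MT-2 cells infected with a drug-resistant HIV-1 strain in the presence of compound dilutions. Virus produced in this first round is then measured by infecting TZM-bl cells. The readout is IC50.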

[6] = system: Human immunodeficiency virus 1; assay: as §1, with “12465” for “11808”, “M46I/I54V/Q58E/T74P/V82L/L90M” for “L10F/K20T/V32I/L33F/I54V/G73S/I84V/L89V/L90M”; assay type: functional, organism-based; settings: Human immunodeficiency virus 1, 12465; outline: as §2
[7] = system: Human immunodeficiency virus 1; assay: as §1, with “7400” for “11808”, “nucleoside reverse transcriptase M41L/D67N/M184V/L210W/T215Y” for “protease L10F/K20T/V32I/L33F/I54V/G73S/I84V/L89V/L90M”; assay type: functional, organism-based; settings: Human immunodeficiency virus 1, 7400; outline: as §2
[8] = system: Human immunodeficiency virus 1; assay: as §1, with “7401” for “11808”, “nucleoside reverse transcriptase M41L/E44D/D67N/T69D/M184V/L210W/T215Y” for “protease L10F/K20T/V32I/L33F/I54V/G73S/I84V/L89V/L90M”; assay type: functional, organism-based; settings: Human immunodeficiency virus 1, 7401; outline: as §2
[9] = system: Human immunodeficiency virus 1; assay: as §1, with “12231” for “11808”, “non-nucleoside reverse transcriptase 103N/179F/181C” for “protease L10F/K20T/V32I/L33F/I54V/G73S/I84V/L89V/L90M”; assay type: functional, organism-based; settings: Human immunodeficiency virus 1, 12231; outline: as §2
[10] = system: Human immunodeficiency virus 1; assay: as §1, with “12229” for “11808”, “non-nucleoside reverse transcriptase L100I/K103N/H221Y” for “protease L10F/K20T/V32I/L33F/I54V/G73S/I84V/L89V/L90M”; assay type: functional, organism-based; settings: Human immunodeficiency virus 1, 12229; outline: as §2
[11] = system: Human immunodeficiency virus 1; assay: as §1, with “11845” for “11808”, “integrase 140S/148H double” for “protease L10F/K20T/V32I/L33F/I54V/G73S/I84V/L89V/L90M”; assay type: functional, organism-based; settings: Human immunodeficiency virus 1, 11845; outline: as §2
[12] = system: Human immunodeficiency virus 1; assay: Selectivity ratio of IC50 for HIV1 11808 harboring protease L10F/K20T/V32I/L33F/I54V/G73S/I84V/L89V/L90M mutant infected in human MT2 cells to IC50 for HIV1 NL4-3 infected in human MT2 cells; assay type: functional
Outline: (§3)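 Fold change is the IC50 against the resistant strain divided by the IC50 against the wild-type NL4–3 reference. Both IC50 values come from the BiCycle assay (MT-2 infection, then TZM-bl readout of progeny virus).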

[13] = system: Human immunodeficiency virus 1; assay: Selectivity ratio of IC50 for HIV1 12465 harboring protease M46I/I54V/Q58E/T74P/V82L/L90M mutant infected in human MT2 cells to IC50 for HIV1 NL4-3 infected in human MT2 cells; assay type: functional; outline: as §3
[14] = system: Human immunodeficiency virus 1; assay: Selectivity ratio of IC50 for HIV1 7400 harboring nucleoside reverse transcriptase M41L/D67N/M184V/L210W/T215Y mutant infected in human MT2 cells to IC50 for HIV1 NL4-3 infected in human MT2 cells; assay type: functional; outline: as §3
[15] = system: Human immunodeficiency virus 1; assay: Selectivity ratio of IC50 for HIV1 7401 harboring nucleoside reverse transcriptase M41L/E44D/D67N/T69D/M184V/L210W/T215Y mutant infected in human MT2 cells to IC50 for HIV1 NL4-3 infected in human MT2 cells; assay type: functional; outline: as §3
[16] = system: Human immunodeficiency virus 1; assay: Selectivity ratio of IC50 for HIV1 12231 harboring non-nucleoside reverse transcriptase 103N/179F/181C mutant infected in human MT2 cells to IC50 for HIV1 NL4-3 infected in human MT2 cells; assay type: functional; outline: as §3
[17] = system: Human immunodeficiency virus 1; assay: Selectivity ratio of IC50 for HIV1 12229 harboring non-nucleoside reverse transcriptase L100I/K103N/H221Y mutant infected in human MT2 cells to IC50 for HIV1 NL4-3 infected in human MT2 cells; assay type: functional; outline: as §3
[18] = system: Human immunodeficiency virus 1; assay: Selectivity ratio of IC50 for HIV1 11845 harboring integrase 140S/148H double mutant mutant infected in human MT2 cells to IC50 for HIV1 NL4-3 infected in human MT2 cells; assay type: functional; outline: as §3
[19] = system: Human immunodeficiency virus 1; assay: Antiviral activity against wild-type HIV1 NL4-3 infected infected in human MT2 cells assessed as reduction in HIV1 integrated DNA at 5 uM and measured after 30 hrs post infection by Alu-LTR PCR protocol based method; assay type: functional, organism-based
Outline: (§4)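 MT-2 cells were infected with NL4-3 at MOI 0.1 and incubated with test or reference agents at 20, 5 or 1 μM. Real-time PCR measured integrated HIV-1 DNA and intracellular and extracellular genomic HIV-1 RNA at 30 h post-infection. Levels are expressed as a percentage of the no-drug control culture.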

[20] = system: Human immunodeficiency virus 1; assay: Antiviral activity against wild-type HIV1 NL4-3 infected infected in human MT2 cells assessed as reduction in HIV1 intracellular genomic RNA level at 5 uM and measured after 30 hrs post infection by TaqMan probe based RT-PCR analysis; assay type: functional, organism-based; outline: as §4
[21] = system: Human immunodeficiency virus 1; assay: Antiviral activity against wild-type HIV1 NL4-3 infected infected in human MT2 cells assessed as reduction in HIV1 extracellular genomic RNA level at 5 uM and measured after 30 hrs post infection by TaqMan probe based RT-PCR analysis; assay type: functional, organism-based; outline: as §4
[22] = system: Human immunodeficiency virus 1; assay: Antiviral activity against wild-type HIV1 NL4-3 infected infected in human MT2 cells assessed as reduction in extracellular RNA at 5 uM and measured after 30 hrs post infection by Alu-LTR PCR protocol based method; assay type: functional, organism-based; outline: as §4
[23] = system: Human immunodeficiency virus 1; assay: Antiviral activity against wild-type HIV1 NL4-3 infected in human TZM-bl cells treated with compound assessed as reduction in viral replication after 48 hrs by bright Glo-luciferase reporter gene assay based monocycle assay; settings: Human immunodeficiency virus 1, NL4-3
[24] = system: Human immunodeficiency virus 1; assay: Antiviral activity against wild-type HIV1 NL4-3 infected infected in human MT2 cells assessed as reduction in intracellular RNA at 1 uM and measured after 30 hrs post infection by Alu-LTR PCR protocol based method; assay type: functional, organism-based; outline: as §4
[25] = system: Human immunodeficiency virus 1; assay: Antiviral activity against wild-type HIV1 NL4-3 infected infected in human MT2 cells assessed as reduction in extracellular RNA at 1 uM and measured after 30 hrs post infection by Alu-LTR PCR protocol based method; assay type: functional, organism-based; outline: as §4
[26] = system: Human immunodeficiency virus 1; assay: Antiviral activity against wild-type HIV1 NL4-3 infected infected in human MT2 cells assessed as reduction in HIV1 integrated DNA at 20 uM and measured after 30 hrs post infection by Alu-LTR PCR protocol based method; assay type: functional, organism-based; outline: as §4
[27] = system: Human immunodeficiency virus 1; assay: Antiviral activity against wild-type HIV1 NL4-3 infected infected in human MT2 cells assessed as reduction in HIV1 intracellular genomic RNA level at 20 uM and measured after 30 hrs post infection by TaqMan probe based RT-PCR analysis; assay type: functional, organism-based; outline: as §4
[28] = system: Human immunodeficiency virus 1; assay: Antiviral activity against wild-type HIV1 NL4-3 infected infected in human MT2 cells assessed as reduction in HIV1 extracellular genomic RNA level at 20 uM and measured after 30 hrs post infection by TaqMan probe based RT-PCR analysis; assay type: functional, organism-based; outline: as §4
[29] = system: Human immunodeficiency virus 1; assay: Antiviral activity against wild-type HIV1 NL4-3 infected infected in human MT2 cells assessed as reduction in intracellular RNA at 20 uM and measured after 30 hrs post infection by Alu-LTR PCR protocol based method; assay type: functional, organism-based; outline: as §4
[30] = system: Human immunodeficiency virus 1; assay: Antiviral activity against wild-type HIV1 NL4-3 infected infected in human MT2 cells assessed as reduction in extracellular RNA at 20 uM and measured after 30 hrs post infection by Alu-LTR PCR protocol based method; assay type: functional, organism-based; outline: as §4
[31] = system: Human immunodeficiency virus 1; assay: Antiviral activity against wild-type HIV1 NL4-3 infected in human TZM-bl cells infected with supernatants from virus-infected human HeLa P4.R5MAGI cells treated with compound for 72 hrs assessed as reduction in viral replication after 48 hrs by bright Glo-luciferase reporter gene assay; assay type: functional, organism-based; settings: Human immunodeficiency virus 1, NL4-3

SMILES: Nc1nc(CCOC(=O)c2ccc(COc3ccccc3-c3csc(N)n3)cc2)cs1.O=C(O)C(F)(F)F.O=C(O)C(F)(F)F
- IC50 [1]: 300 nM
- inhibition [2]: 18%
- CC50 at 168 h [3]: 16000 nM
- selectivity ratio at 48 h [4]: 53
- IC50 [5]: 1100 nM
- IC50 [6]: 400 nM
- IC50 [7]: 100 nM
- IC50 [8]: 500 nM
- IC50 [9]: 700 nM
- IC50 [10]: 300 nM
- IC50 [11]: 700 nM
- Ratio IC50 [12]: 3.6
- Ratio IC50 [13]: 1.2
- Ratio IC50 [14]: 0.4
- Ratio IC50 [15]: 1.5
- Ratio IC50 [16]: 2.2
- Ratio IC50 [17]: 1
- Ratio IC50 [18]: 2.3
- Activity [19]: inactive
- Activity [20]: Active
- Activity [21]: Active
- Activity [22]: Active
- IC50 [23]: 1200 nM

SMILES: CC(C)CN(C[C@@H](O)[C@H](Cc1ccccc1)NC(=O)O[C@H]1CO[C@H]2OCC[C@H]21)S(=O)(=O)c1ccc(N)cc1
- Activity [24]: inactive
- Activity [25]: Active

SMILES: Nc1nc(-c2ccc(OCc3cccc(C(=O)NCCNC(=O)c4ccc(COc5ccc(Cl)cc5-c5csc(N)n5)cc4)c3)cc2)cs1.O=C(O)C(F)(F)F.O=C(O)C(F)(F)F
- IC50 [1]: 800 nM
- inhibition [2]: 20%
- CC50 at 168 h [3]: > 50000 nM
- selectivity ratio at 48 h [4]: > 63
- IC50 [5]: 600 nM
- IC50 [6]: 1600 nM
- IC50 [7]: 700 nM
- IC50 [8]: 1400 nM
- IC50 [9]: 6000 nM
- IC50 [10]: 1000 nM
- IC50 [11]: 2200 nM
- Ratio IC50 [12]: 0.7
- Ratio IC50 [13]: 2
- Ratio IC50 [14]: 0.9
- Ratio IC50 [15]: 1.8
- Ratio IC50 [16]: 7.5
- Ratio IC50 [17]: 1.2
- Ratio IC50 [18]: 2.7
- Activity [26]: inactive
- Activity [27]: inactive
- Activity [28]: inactive
- Activity [29]: inactive
- Activity [30]: Active
- IC50 [23]: > 50000 nM

SMILES: Nc1nc(-c2ccccc2OCc2ccc(C(=O)O)cc2)cs1
- inhibition [2]: 6%
- IC50 [31]: 95000 nM
